# Measured values from ChEMBL document CHEMBL1152285 (Bioorg Med Chem Lett, 2008).
# The source made the active and inactive calls. No cut-off for these calls is given here.
# Biological target: Histone deacetylase 1 (Homo sapiens, UniProt Q13547)
# Experiment: Inhibition of HDAC1 purified from HEK293 cells by Western blot
# Assay type: cell-free
# Details: not given
# Histone deacetylase 1, sequence (Q13547 whole entry): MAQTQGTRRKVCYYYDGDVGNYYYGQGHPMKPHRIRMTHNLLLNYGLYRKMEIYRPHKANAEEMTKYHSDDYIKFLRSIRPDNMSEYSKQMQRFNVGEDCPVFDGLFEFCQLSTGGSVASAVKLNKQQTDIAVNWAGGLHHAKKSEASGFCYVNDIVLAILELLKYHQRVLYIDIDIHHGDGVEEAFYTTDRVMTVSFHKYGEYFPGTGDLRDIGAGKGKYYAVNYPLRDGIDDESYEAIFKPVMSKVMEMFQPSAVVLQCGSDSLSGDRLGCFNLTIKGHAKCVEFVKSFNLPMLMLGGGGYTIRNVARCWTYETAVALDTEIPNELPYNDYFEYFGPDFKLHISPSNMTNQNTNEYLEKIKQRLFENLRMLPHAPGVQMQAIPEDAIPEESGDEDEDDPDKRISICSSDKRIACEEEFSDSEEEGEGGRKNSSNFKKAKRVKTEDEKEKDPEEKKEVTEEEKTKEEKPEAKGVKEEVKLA
row,Structure (SMILES),IC50 [nM]
1,O=C(c1ccc(C(=O)C(F)(F)F)s1)N1CCc2ccccc21,1300
2,COc1ccc(Cl)cc1N1CCN(C(=O)c2ccc(C(=O)C(F)(F)F)s2)CC1,4400
3,C[C@H](NC(=O)c1ccc(C(=O)C(F)(F)F)s1)c1ccccc1,5000
4,CC(NC(=O)c1ccc(C(=O)C(F)(F)F)s1)c1ccncc1 (stereo unspecified),1600
5,O=C(c1ccc(C(=O)C(F)(F)F)s1)N1CCC(c2nnc(-c3ccccc3)o2)CC1,1300
6,O=C(c1ncc(C(=O)C(F)(F)F)s1)N1CCc2ccccc21,1600
7,CN(Cc1ccccc1)C(=O)c1ccc(C(=O)C(F)(F)F)s1,890

# Biological target: Histone deacetylase 3 (Homo sapiens, UniProt O15379)
# Sequence (O15379 whole entry): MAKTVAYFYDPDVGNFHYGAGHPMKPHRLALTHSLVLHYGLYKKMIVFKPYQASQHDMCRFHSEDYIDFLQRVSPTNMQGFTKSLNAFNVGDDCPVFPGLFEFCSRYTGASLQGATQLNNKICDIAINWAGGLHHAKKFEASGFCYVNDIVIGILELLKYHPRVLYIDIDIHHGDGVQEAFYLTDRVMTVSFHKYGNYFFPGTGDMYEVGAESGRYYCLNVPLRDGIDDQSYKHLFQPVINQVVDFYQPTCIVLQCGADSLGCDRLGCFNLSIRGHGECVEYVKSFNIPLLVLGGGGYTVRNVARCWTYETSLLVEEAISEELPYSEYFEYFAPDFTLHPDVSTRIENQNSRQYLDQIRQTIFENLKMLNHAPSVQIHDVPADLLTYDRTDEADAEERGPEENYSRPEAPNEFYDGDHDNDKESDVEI
# Experiment: Inhibition of HDAC3 purified from HEK293 cells by Western blot
# Assay type: cell-free
# Details: not given
row,Structure (SMILES),IC50 [nM]
1,O=C(c1ccc(C(=O)C(F)(F)F)s1)N1CCc2ccccc21,1400
2,COc1ccc(Cl)cc1N1CCN(C(=O)c2ccc(C(=O)C(F)(F)F)s2)CC1,> 10000
3,CC(NC(=O)c1ccc(C(=O)C(F)(F)F)s1)c1ccncc1 (stereo unspecified),1500
4,O=C(c1ccc(C(=O)C(F)(F)F)s1)N1CCC(c2nnc(-c3ccccc3)o2)CC1,2800
5,CN(Cc1ccccc1)C(=O)c1ccc(C(=O)C(F)(F)F)s1,560

# System: not listed separately
# Experiment: Inhibition of histidine-tagged HDAC4 wild type catalytic domain purified from Escherichia coli after 10 mins
# Details: not given
# Procedure, shortened: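 His-tagged HDAC4 catalytic domain (653-1084) expressed in E. coli. Trifluoroacetamide substrate then added for 1 h at 37 °C. Stopped with developer/TSA; fluorescence read at ex 360/em 460. IC50 values are means of >2 experiments.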
row,Structure (SMILES),IC50 [nM]
1,O=C(c1ccc(C(=O)C(F)(F)F)s1)N1CCc2ccccc21,150
2,COc1ccc(Cl)cc1N1CCN(C(=O)c2ccc(C(=O)C(F)(F)F)s2)CC1,530
3,C[C@H](NC(=O)c1ccc(C(=O)C(F)(F)F)s1)c1ccccc1,170
4,CC(NC(=O)c1ccc(C(=O)C(F)(F)F)s1)c1ccncc1 (stereo unspecified),90
5,O=C(c1ccc(C(=O)C(F)(F)F)s1)N1CCC(c2nnc(-c3ccccc3)o2)CC1,70
6,O=C(c1ncc(C(=O)C(F)(F)F)s1)N1CCc2ccccc21,13
7,CN(Cc1ccccc1)C(=O)c1ccc(C(=O)C(F)(F)F)s1,510

# Biological target: T1, Protein deacetylase HDAC6 (Homo sapiens, UniProt Q9UBN7)
# T1 sequence (Q9UBN7 whole entry): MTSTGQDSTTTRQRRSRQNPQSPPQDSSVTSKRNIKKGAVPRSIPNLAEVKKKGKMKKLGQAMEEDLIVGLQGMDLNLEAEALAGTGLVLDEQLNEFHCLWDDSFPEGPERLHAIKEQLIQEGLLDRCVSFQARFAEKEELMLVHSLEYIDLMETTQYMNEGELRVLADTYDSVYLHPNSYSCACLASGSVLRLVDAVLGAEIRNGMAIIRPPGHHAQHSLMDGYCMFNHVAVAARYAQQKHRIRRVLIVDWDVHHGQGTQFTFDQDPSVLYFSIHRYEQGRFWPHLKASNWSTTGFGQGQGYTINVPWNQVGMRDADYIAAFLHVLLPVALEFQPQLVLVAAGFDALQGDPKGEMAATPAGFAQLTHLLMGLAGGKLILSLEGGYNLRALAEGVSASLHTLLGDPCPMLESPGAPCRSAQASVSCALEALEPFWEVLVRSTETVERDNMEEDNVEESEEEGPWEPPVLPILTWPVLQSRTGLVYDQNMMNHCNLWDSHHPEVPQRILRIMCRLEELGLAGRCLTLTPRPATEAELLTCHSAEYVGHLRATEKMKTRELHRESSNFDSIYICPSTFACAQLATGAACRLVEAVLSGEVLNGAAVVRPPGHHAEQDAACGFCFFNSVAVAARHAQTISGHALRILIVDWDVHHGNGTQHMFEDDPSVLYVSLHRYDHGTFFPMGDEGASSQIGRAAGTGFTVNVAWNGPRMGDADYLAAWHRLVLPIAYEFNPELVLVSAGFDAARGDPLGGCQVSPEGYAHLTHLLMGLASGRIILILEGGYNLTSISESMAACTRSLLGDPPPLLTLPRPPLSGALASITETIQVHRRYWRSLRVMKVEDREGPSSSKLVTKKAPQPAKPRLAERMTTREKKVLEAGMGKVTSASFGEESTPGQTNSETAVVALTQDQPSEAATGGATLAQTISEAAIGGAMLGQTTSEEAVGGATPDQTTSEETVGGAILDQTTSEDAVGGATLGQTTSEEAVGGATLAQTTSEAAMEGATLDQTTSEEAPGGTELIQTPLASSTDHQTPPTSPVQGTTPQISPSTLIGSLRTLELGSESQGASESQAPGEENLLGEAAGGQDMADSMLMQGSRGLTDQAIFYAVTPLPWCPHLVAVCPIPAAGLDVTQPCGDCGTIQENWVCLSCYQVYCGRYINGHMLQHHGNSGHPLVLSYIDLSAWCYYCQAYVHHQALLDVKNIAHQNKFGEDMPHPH
# Experiment: Inhibition of HDAC6 purified from HEK293 cells by Western blot
# Assay type: cell-free
# Details: not given
row,Structure (SMILES),IC50 [nM]
1,O=C(c1ccc(C(=O)C(F)(F)F)s1)N1CCc2ccccc21,130
2,COc1ccc(Cl)cc1N1CCN(C(=O)c2ccc(C(=O)C(F)(F)F)s2)CC1,175
3,C[C@H](NC(=O)c1ccc(C(=O)C(F)(F)F)s1)c1ccccc1,150
4,CC(NC(=O)c1ccc(C(=O)C(F)(F)F)s1)c1ccncc1 (stereo unspecified),260
5,O=C(c1ccc(C(=O)C(F)(F)F)s1)N1CCC(c2nnc(-c3ccccc3)o2)CC1,160
6,O=C(c1ncc(C(=O)C(F)(F)F)s1)N1CCc2ccccc21,410

# Biological target: Histone deacetylase
# Experiment: Inhibition of HDAC in human HCT116 cells assessed as alpha-tubulin deacetylation
# Assay type: cell-based
# Details: hct-116
# Procedure, shortened: (§1)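 HCT116 cells treated 24 h. Alpha-tubulin acetylation measured, with the signal from 10 µM SAHA taken as 100% activation. Values are means of >2 experiments.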
row,Structure (SMILES),EC50 [nM]
1,CC(NC(=O)c1ccc(C(=O)C(F)(F)F)s1)c1ccncc1 (stereo unspecified),10000

# Biological target: T2, Histone deacetylase (Homo sapiens) (UniProt Q13547+O15379+Q9UBN7+Q92769+Q9UQL6+Q8WUI4+Q9BY41+Q96DB2+P56524+Q9UKV0+Q969S8)
# Experiment: Inhibition of HDAC in human HCT116 cells assessed as alpha-tubulin deacetylation up to 10 uM after 24 hrs
# Assay type: cell-based
# Details: HCT-116
# Procedure, shortened: as §1
row,Structure (SMILES),Activity
1,COc1ccc(Cl)cc1N1CCN(C(=O)c2ccc(C(=O)C(F)(F)F)s2)CC1,inactive
2,O=C(c1ncc(C(=O)C(F)(F)F)s1)N1CCc2ccccc21,inactive

# Biological target: T3, Cytochrome P450 2C9 (Homo sapiens, UniProt P11712)
# T3 sequence (P11712 whole entry): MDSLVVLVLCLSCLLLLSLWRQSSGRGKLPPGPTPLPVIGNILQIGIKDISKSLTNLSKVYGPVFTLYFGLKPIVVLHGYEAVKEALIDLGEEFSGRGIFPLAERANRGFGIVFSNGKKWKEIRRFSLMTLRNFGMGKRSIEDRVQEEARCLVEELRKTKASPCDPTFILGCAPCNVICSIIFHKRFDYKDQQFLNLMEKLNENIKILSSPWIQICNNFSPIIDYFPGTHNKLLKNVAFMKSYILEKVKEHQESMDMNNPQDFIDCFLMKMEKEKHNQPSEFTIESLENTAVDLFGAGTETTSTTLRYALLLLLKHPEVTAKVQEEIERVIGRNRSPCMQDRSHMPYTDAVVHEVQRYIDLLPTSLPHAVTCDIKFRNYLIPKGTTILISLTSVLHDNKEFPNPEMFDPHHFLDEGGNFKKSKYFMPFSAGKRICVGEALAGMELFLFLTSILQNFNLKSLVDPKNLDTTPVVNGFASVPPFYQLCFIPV
# Experiment: Inhibition of CYP2C9 in human liver microsomes
# Assay type: ADME, Microsome
# Details: not given
# Procedure, shortened: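 Human liver microsomes. Read-out is tritium released as tritiated water on CYP2C9-mediated 4'-hydroxylation of diclofenac tritiated at the 4' position. IC50 values are means of >2 experiments.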
row,Structure (SMILES),IC50 [nM]
1,COc1ccc(Cl)cc1N1CCN(C(=O)c2ccc(C(=O)C(F)(F)F)s2)CC1,1800
2,CC(NC(=O)c1ccc(C(=O)C(F)(F)F)s1)c1ccncc1 (stereo unspecified),13000
3,O=C(c1ccc(C(=O)C(F)(F)F)s1)N1CCC(c2nnc(-c3ccccc3)o2)CC1,8000

# Biological target: T3, Cytochrome P450 2C9
# Experiment: Inhibition of CYP2C9 in human hepatocytes
# Assay type: ADME, cell-based, Hepatocyte
# Details: not given
# Procedure, shortened: (§2)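 Human hepatocytes. Read-out is CYP2C9-mediated 4'-hydroxylation of 4'-tritiated diclofenac, measured as tritiated water. Run without serum and with 10% FBS added. IC50 values are means of >2 experiments.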
row,Structure (SMILES),IC50 [nM]
1,COc1ccc(Cl)cc1N1CCN(C(=O)c2ccc(C(=O)C(F)(F)F)s2)CC1,1800
2,CC(NC(=O)c1ccc(C(=O)C(F)(F)F)s1)c1ccncc1 (stereo unspecified),10000
3,O=C(c1ccc(C(=O)C(F)(F)F)s1)N1CCC(c2nnc(-c3ccccc3)o2)CC1,8000

# Biological target: T3, Cytochrome P450 2C9
# Experiment: Inhibition of CYP2C9 in human hepatocytes in presence of 10% fetal bovine serum
# Assay type: ADME, cell-based, Hepatocyte
# Details: not given
# Procedure, shortened: as §2
row,Structure (SMILES),IC50 [nM]
1,CC(NC(=O)c1ccc(C(=O)C(F)(F)F)s1)c1ccncc1 (stereo unspecified),3000
2,O=C(c1ccc(C(=O)C(F)(F)F)s1)N1CCC(c2nnc(-c3ccccc3)o2)CC1,5000

# System: Hepatocyte
# Experiment: Toxicity in human hepatocytes by MTS assay
# Assay type: cell-based
# Details: not given
row,Structure (SMILES),Activity
1,COc1ccc(Cl)cc1N1CCN(C(=O)c2ccc(C(=O)C(F)(F)F)s2)CC1,Non-toxic
2,CC(NC(=O)c1ccc(C(=O)C(F)(F)F)s1)c1ccncc1 (stereo unspecified),Non-toxic
3,O=C(c1ccc(C(=O)C(F)(F)F)s1)N1CCC(c2nnc(-c3ccccc3)o2)CC1,Non-toxic

# System: not listed separately
# Experiment: Stability in human HCT116 cells by LCMS/MS in presence of 10% fetal bovine serum
# Assay type: ADME, cell-based, HCT-116
# Details: not given
# Procedure, shortened: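 Compounds at 1 and 5 µM incubated with HCT116 cells in medium with 10% FBS for up to 24 h. Aliquots taken over time and analysed by LCMS/MS. A cell-free medium control was run. Half-life was derived.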
row,Structure (SMILES),half-life [h]
1,COc1ccc(Cl)cc1N1CCN(C(=O)c2ccc(C(=O)C(F)(F)F)s2)CC1,2
2,CC(NC(=O)c1ccc(C(=O)C(F)(F)F)s1)c1ccncc1 (stereo unspecified),5
3,O=C(c1ccc(C(=O)C(F)(F)F)s1)N1CCC(c2nnc(-c3ccccc3)o2)CC1,2

# Biological target: Histone deacetylase
# Experiment: Inhibition of HDAC in human HCT116 cells assessed as histone H3 deacetylation
# Assay type: cell-based
# Details: hct-116
row,Structure (SMILES),EC50 [nM]
1,CC(NC(=O)c1ccc(C(=O)C(F)(F)F)s1)c1ccncc1 (stereo unspecified),> 35000

# Biological target: T2, Histone deacetylase (Homo sapiens)
# Experiment: Inhibition of HDAC in human HCT116 cells assessed as histone H3 deacetylation up to 10 uM
# Assay type: cell-based
# Details: HCT-116
row,Structure (SMILES),Activity
1,COc1ccc(Cl)cc1N1CCN(C(=O)c2ccc(C(=O)C(F)(F)F)s2)CC1,inactive

# System: not listed separately
# Experiment: Stability in human HCT116 cells S9 fraction by LCMS/MS in presence of NADPH
# Assay type: ADME, subcellular
# Details: not given
# Procedure, shortened: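 S9 at 1 mg/ml with 1 mM NADPH plus a regenerating system, 37 °C with low shaking. Stopped with 1N HCl, centrifuged, supernatant diluted with acetonitrile containing internal standard, analysed by LCMS/MS.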
row,Structure (SMILES),half-life [h]
1,O=C(c1ncc(C(=O)C(F)(F)F)s1)N1CCc2ccccc21,0.333

# System: not listed separately
# Experiment: Toxicity in human […] by MTS assay
# Details: not given
row,Structure (SMILES),Activity
1,COc1ccc(Cl)cc1N1CCN(C(=O)c2ccc(C(=O)C(F)(F)F)s2)CC1,Non-toxic
